Reference: PMC7246176 (Nature chemical biology, 2020)
Where two headings read alike, the source gives them in different places.

Legend:
[1] = target: T1, purified, recombinant DCLK1 kinase domain (Homo sapiens, UniProt O15075); experiment: DCLK1 isothermal titration calorimetry; type: binding
T1 sequence (O15075 351-689 isoform O15075-2): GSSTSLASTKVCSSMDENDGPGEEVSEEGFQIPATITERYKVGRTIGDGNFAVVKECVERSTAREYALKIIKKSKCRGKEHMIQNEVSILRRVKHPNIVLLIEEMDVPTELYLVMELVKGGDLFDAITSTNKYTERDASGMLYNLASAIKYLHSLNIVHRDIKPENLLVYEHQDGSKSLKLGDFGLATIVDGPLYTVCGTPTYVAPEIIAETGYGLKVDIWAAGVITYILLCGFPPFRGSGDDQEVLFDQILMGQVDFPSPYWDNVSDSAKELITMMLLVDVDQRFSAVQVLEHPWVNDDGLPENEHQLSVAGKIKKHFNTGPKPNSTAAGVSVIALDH

[2] = target: T2, DCLK1 (Homo sapiens, UniProt O15075); experiment: 33P-ATP DCLK1 kinase assay; type: biochemical; settings: ATP 50 μM (Km)
T2 sequence (O15075 1-740): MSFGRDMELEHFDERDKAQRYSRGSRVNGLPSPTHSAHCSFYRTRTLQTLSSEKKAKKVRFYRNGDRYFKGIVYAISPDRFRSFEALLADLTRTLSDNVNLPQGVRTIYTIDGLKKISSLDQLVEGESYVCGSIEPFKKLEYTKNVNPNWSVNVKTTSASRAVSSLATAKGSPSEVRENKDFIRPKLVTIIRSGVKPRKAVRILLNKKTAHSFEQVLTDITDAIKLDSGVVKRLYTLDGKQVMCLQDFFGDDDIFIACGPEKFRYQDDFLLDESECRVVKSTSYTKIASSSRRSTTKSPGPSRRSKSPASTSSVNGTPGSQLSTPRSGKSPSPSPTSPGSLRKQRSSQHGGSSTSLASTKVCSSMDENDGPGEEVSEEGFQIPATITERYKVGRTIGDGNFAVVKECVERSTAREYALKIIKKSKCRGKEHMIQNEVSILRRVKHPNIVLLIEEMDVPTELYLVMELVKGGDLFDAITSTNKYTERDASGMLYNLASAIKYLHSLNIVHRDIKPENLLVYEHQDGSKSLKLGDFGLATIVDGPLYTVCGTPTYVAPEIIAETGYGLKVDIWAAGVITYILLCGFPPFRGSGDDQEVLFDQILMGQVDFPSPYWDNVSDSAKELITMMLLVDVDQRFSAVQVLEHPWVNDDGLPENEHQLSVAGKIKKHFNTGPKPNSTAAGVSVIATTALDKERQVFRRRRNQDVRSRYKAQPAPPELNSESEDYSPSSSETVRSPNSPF

[3] = target: T3, ERK5 (Homo sapiens, UniProt Q13164); experiment: ERK5 KINOMEscan binding assay
T3 sequence (Q13164 whole entry): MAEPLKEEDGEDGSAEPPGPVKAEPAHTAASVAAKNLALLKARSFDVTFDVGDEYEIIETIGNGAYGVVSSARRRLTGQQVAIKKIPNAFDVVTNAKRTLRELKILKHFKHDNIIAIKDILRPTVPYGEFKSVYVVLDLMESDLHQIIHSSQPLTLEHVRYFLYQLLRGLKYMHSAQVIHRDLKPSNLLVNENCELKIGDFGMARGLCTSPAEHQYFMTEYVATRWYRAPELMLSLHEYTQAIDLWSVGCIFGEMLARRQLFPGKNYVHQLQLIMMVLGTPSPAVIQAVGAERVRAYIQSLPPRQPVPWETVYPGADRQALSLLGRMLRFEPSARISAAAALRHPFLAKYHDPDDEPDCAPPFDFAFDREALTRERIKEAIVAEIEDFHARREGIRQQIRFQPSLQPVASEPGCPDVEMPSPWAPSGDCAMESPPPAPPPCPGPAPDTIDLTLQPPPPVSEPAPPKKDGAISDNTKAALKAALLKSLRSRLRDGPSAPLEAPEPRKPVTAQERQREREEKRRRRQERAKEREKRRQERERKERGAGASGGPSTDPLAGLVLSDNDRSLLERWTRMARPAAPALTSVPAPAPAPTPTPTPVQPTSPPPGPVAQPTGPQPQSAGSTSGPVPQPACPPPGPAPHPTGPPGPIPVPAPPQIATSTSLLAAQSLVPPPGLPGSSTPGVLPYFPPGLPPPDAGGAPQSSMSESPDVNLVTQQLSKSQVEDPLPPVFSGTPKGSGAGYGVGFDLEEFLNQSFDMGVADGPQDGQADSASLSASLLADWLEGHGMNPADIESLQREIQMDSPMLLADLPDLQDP

[4] = target: T3, ERK5; experiment: ERK5 32P-ATP kinase assay; type: biochemical; settings: ERK5 kinase assay IC50, 32P-ATP; Table 1
[5] = target: T3, ERK5; experiment: ERK5 cellular kinase assay in HeLa cells; type: cell-based
[6] = target: LRRK2 (Homo sapiens, UniProt Q5S007); experiment: LRRK2 ADAPTA kinase assay; type: biochemical; settings: Table 1
Sequence of LRRK2 (Q5S007 whole entry): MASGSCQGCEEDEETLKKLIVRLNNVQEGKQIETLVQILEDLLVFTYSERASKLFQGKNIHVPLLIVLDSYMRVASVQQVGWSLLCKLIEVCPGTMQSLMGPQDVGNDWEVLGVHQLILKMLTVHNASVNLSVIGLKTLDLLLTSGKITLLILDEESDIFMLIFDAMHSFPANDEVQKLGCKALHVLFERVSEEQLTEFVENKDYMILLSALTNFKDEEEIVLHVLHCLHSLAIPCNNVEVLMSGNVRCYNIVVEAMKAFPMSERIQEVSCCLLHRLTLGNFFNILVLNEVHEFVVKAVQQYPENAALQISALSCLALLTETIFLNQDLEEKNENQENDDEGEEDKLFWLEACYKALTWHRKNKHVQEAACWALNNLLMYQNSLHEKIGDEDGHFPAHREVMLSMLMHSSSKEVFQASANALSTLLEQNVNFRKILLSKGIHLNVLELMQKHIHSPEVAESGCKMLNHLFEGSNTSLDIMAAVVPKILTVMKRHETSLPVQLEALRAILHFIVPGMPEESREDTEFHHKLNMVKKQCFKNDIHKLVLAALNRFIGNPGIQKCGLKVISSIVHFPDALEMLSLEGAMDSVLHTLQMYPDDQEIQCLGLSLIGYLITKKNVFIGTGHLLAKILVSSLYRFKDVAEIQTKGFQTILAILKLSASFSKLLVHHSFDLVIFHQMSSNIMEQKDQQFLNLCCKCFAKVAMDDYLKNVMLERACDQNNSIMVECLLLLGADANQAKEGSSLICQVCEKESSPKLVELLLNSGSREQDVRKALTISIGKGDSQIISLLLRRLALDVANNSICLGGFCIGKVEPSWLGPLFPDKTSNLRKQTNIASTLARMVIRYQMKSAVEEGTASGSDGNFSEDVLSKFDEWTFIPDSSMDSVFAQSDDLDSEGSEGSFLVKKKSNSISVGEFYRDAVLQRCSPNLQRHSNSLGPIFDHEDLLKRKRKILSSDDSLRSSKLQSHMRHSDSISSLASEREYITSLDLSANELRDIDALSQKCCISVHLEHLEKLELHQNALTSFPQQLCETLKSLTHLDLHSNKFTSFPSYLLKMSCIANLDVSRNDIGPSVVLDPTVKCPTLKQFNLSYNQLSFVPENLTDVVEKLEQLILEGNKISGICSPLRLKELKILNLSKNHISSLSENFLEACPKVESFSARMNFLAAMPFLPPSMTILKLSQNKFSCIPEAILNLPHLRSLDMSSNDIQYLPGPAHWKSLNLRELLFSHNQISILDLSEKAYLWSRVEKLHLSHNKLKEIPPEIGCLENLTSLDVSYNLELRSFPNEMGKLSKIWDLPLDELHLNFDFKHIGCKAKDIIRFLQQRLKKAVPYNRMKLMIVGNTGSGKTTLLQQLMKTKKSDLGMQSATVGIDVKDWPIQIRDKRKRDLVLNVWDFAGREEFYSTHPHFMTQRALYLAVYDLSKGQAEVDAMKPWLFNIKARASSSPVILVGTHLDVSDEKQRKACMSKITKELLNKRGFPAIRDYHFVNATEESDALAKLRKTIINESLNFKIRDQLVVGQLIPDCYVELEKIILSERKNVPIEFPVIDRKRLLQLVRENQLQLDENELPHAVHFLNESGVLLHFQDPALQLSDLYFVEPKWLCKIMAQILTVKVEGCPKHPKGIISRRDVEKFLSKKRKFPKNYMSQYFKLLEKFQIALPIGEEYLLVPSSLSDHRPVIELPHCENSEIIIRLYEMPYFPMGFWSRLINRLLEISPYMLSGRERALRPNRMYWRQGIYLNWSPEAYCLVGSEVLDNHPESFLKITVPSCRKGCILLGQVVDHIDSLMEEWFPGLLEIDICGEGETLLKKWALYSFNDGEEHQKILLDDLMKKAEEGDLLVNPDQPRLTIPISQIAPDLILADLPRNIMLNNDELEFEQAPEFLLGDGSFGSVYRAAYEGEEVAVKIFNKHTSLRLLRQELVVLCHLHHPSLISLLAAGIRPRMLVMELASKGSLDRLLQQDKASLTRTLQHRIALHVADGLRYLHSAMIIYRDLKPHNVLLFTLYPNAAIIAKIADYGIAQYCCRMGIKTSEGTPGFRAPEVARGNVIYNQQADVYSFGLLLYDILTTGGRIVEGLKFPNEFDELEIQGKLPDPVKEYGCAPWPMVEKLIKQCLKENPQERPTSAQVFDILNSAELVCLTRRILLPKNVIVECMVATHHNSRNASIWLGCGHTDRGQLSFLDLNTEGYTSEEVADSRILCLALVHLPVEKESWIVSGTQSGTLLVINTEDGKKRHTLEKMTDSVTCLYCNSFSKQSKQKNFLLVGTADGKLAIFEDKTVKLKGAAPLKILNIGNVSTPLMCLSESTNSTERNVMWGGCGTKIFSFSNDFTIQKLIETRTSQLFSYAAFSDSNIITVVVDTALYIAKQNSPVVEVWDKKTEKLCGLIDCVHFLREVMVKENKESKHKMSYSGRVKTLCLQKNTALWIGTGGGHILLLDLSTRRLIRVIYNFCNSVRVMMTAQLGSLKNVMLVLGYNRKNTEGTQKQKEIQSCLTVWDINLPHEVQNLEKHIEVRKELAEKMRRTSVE

[7] = test system: PATU-8988T cells; experiment: Cell viability, ultra-low adherent 3D-spheroid culture, PATU-8988T; type: cell-based, human; settings: 120 h, read-out: PATU-8988T cells 3D spheroid culture IC50
Outline: (§1)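 PATU-8902 or PATU-8988T cells were plated at 100 cells/well and left overnight to adhere (2D plates) or to form spheroids (ultra-low-attachment 3D spheroid plates). Compound was pin-transferred, then 120 h incubation. Viability by CellTiter-Glo luminescence after 15 min at room temperature, normalized to DMSO-treated wells for each cell line.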

[8] = test system: PATU-8902 cells; experiment: Cell viability, 2D-adherent monolayer culture, PATU-8902; type: cell-based, human; settings: read-out: PATU-8902 cells 2D monolayer culture IC50
Outline: as §1

[9] = test system: PATU-8902 cells; experiment: Cell viability, ultra-low adherent 3D-spheroid culture, PATU-8902; type: cell-based, human; settings: read-out: PATU-8902 cells 3D spheroid culture IC50
Outline: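 PATU-8988T and PATU-8902 cells were plated at 100 cells/well in 50 μL media, either adherent (2D) or in ultra-low attachment spheroid plates (3D), overnight. Test compound was pin-transferred and cells were incubated 120 h. Viability was read by CellTiter-Glo luminescence after 15 min at room temperature. Data were normalized to DMSO-treated wells per cell line and fitted.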

[10] = test system: PANFR0172_T3; experiment: Patient-derived pancreatic organoid viability, PANFR0172_T3; type: cell-based, human; settings: read-out: PANFR0172_T3 3D organoid culture IC50
Outline: (§2)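 Patient-derived PDAC organoids were dissociated to single cells and plated at 1000 viable cells/well in complete organoid medium with 10% Matrigel, in ultra-low-attachment 384-well plates. After 24 h, compound was added by digital dispenser, then 7 days incubation. Read-out was CellTiter-Glo 3D luminescence after 1 h shaking at room temperature, normalized to DMSO wells for each culture.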

[11] = test system: PANFR0172_T4; experiment: Patient-derived pancreatic organoid viability, PANFR0172_T4; type: cell-based, human; settings: read-out: PANFR0172_T4 3D organoid culture IC50
Outline: as §2

[12] = test system: PANFR0029_T2; experiment: Patient-derived pancreatic organoid viability, PANFR0029_T2; type: cell-based, human; settings: read-out: PANFR0029_T2 3D organoid culture IC50
Outline: as §2

[13] = test system: zebrafish; experiment: Toxicity evaluation during zebrafish embryonic development; type: in vivo; settings: days 1 to 8 post-fertilization, in fish water at concentrations up to 10 μM
[14] = test system: rat hippocampal neurons; experiment: Rat primary hippocampal neuron viability; type: cell-based; settings: concentrations up to 10 μM, 24 hours
Outline: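 Rat primary hippocampal neurons on poly-L-lysine-coated coverslips were treated at DIV6 for 24 h with DMSO or test compound. They were then fixed in glutaraldehyde-containing cytoskeleton buffer with Triton X-100, followed by NaBH4, permeabilized in TBS with 0.5% Triton X-100, and processed for immunofluorescence.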

[15] = Maximum dose tolerability evaluation in mice; type: in vivo, C57B6/6J mice; settings: doses up to 100 mg/kg, oral gavage daily for two weeks, no adverse effects, no loss of body weight
[16] = viability, 7 d, P.R. = partial response

With `COc1cc(N2CCN(C)CC2)ccc1Nc1ncc2c(n1)N(C)c1ccccc1C(=O)N2CC(F)(F)F` [DCLK1-IN-1] the Kd ([1]; ITC Kd, purified recombinant DCLK1 protein, Table 1) was 0.055 µM, the Kd ([1]; Kd, ITC, 20 μM DCLK1, 200 μM compound, Supplementary Table 2 and text) was 0.109 µM and the IC50 ([2]; DCLK1 kinase assay IC50, 33P-ATP) was 0.0572 µM. The IC50 [3] was 1.8 µM, the IC50 [4] was 4 µM and the IC50 [5] was 5.36 µM. For the same molecule, the IC50 ([6]; LRRK2 kinase assay IC50, ADAPTA) was 6.97 µM, the IC50 ([7]; Homo sapiens, PaTu 8988t) was greater than 20 µM and the IC50 ([8]; Homo sapiens, PaTu 8902, 120 h) was greater than 20 µM. For the same molecule, the IC50 ([9]; Homo sapiens, PaTu 8902, 120 h) was greater than 20 µM, the IC50 ([10]; Homo sapiens, 168 h) was 2.12 µM and the IC50 ([11]; Homo sapiens, 168 h) was greater than 20 µM. For the same molecule, the IC50 ([12]; Homo sapiens, 168 h) was greater than 20 µM, the “effect on zebrafish CNS or other organ system development” value [13] was “no discernable effect” and the “effect on neuronal viability” value [14] was “no effect on neuronal viability”. For the same molecule, the “tolerability (maximum tolerated dose study)” value [15] was “well-tolerated”.

With `CCOc1cc(N2CCC(O)CC2)ccc1Nc1ncc2c(n1)N(C)c1ccccc1C(=O)N2C` [XMD8-92] the IC50 ([2]; read-out: DCLK1 kinase assay IC50, 33P-ATP) was 0.104 µM, the IC50 ([6]; read-out: LRRK2 kinase assay IC50, ADAPTA) was 0.036 µM and the IC50 ([7]; cell viability) was 6.06 µM. For the same molecule, the IC50 ([8]; cell viability, 120 h) was greater than 20 µM, the IC50 ([9]; cell viability, 120 h, P.R. = partial response) was greater than 20 µM and the IC50 [10, 16] was greater than 20 µM. For the same molecule, the IC50 [11, 16] was greater than 20 µM and the IC50 ([12]; viability, 7 d, DCLK1-negative organoids) was 7.03 µM.
